RGS4 act = RGS4 potentiation or activation; HEK293 M3R/inducible RGS4, carbachol calcium flux Fluo4; hits give low values; B-score at 10 µM; 310,000 tested, 0.92% active; AID 463111;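 active = B-score of the integrated calcium signal more than 4 SD below the library mean, with starting fluorescence not abnormally high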;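 note: negative B-score means reduced calcium response which marks RGS4 activation or potentiation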
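Assay system: Inducible-RGS4 HEK293 cells carrying M3 receptor | Schedule: Compound preincubation 20 min at room temperature before agonist | Signal: Kinetic calcium fluorescence imaging with Fluo4-AM dye, 2 µM | Read-out basis: B score from integrated fluorescence ratio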
Kir21 inh = blocks the mouse Kir2.1 inward-rectifier potassium channel. B-score at 10 µM. 310,000 tested, 0.85% active. HEK293-Kir2.1, FluxOR thallium flux fluorescence; hits give low values. AID 1672;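 active = fluorescence ratio B-score at or below minus 3 SD of library scores, with starting-brightness B-score within 2 SD, cut at about -4.2 in these data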;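 note: channel flux triggered by added potassium and thallium sulfate stimulus; B-score of peak minus minimum fluorescence over baseline after thallium stimulus; more negative B-score means stronger Kir2.1 block with less thallium influx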
Target sequence (P35561 whole entry, looked up): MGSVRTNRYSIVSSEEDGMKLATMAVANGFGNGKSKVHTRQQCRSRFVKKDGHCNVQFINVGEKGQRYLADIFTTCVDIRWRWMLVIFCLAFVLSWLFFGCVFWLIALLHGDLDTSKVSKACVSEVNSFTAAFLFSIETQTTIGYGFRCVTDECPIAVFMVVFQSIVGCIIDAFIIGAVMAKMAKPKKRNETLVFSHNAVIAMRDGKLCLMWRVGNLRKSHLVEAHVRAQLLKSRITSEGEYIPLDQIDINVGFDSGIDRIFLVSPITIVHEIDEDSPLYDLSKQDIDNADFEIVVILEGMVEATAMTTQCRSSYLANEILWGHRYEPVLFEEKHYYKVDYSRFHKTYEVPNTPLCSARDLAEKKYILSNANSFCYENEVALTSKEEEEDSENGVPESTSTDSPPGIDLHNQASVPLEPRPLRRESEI
MrgX1 allo act = allosterically activates human MrgX1 receptor signaling; Q96LB2; MrgX1-HEK293, Fluo-4 calcium flux, FDSS; hits give high values; B-score at 10 µM; 310,000 tested, 0.63% active;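 active = plate-corrected calcium response at least 3 library SD above typical, normal starting fluorescence, not activating the receptor alone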;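 note: compound read alongside a low EC10 to EC30 dose of BAM8-22 agonist; peak minus trough fluorescence over baseline measured at the second addition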
Target sequence (Q96LB2 whole entry, looked up): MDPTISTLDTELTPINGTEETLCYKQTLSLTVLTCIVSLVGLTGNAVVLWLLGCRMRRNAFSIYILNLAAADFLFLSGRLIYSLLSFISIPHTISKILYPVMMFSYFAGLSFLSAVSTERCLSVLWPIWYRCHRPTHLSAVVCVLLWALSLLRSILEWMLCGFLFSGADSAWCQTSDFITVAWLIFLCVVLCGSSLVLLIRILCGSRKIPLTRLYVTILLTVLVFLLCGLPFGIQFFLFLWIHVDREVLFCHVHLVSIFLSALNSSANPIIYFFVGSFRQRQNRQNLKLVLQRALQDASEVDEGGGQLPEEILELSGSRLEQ
MrgX1 antag = blocks BAM8-22 activation of human MrgX1 receptor. MRGX1-HEK293 calcium flux, Fluo-4, BAM8-22 antagonism; hits give low values. 310,000 tested, 1.3% active. B-score at 10 µM;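 active = calcium-response B-score plate-corrected more than 3 library SD below zero, starting fluorescence within 5 deviations, no agonist response on first addition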;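 note: peak minus trough fluorescence over baseline after final BAM8-22 challenge near maximal dose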
MrgX1 agonist = agonists of human MrgX1 receptor. MrgX1-HEK293 cells, Fluo-4 calcium fluorescence, agonist mode; hits give high values. B-score at 10 µM. 310,000 tested, 0.44% active. AID 588627;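 active = calcium response B-score plate-corrected fluorescence ratio at least 3 library SD, with starting fluorescence B-score inside 5 SD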
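Material: MrgX1-expressing HEK293 cells / Dosing: compound as first of three additions / Incubation: overnight seeding, then 1 h dark dye loading / Signal: Fluo-4 NW calcium fluorescence / Evaluation: B-scored fluorescence response ratio / Benchmarks: positive and negative control wells on each plate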
RGS4 inh = inhibitors of human RGS4. HEK293 M3R/RGS4 inducible, Fluo-4 calcium flux; hits give high values; triggered by carbachol at its EC20. B-score at 10 µM. AID 463165. 310,000 tested, 0.45% active;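 active = B-score, a plate-corrected calcium signal, over three deviations above library mean, with baseline fluorescence within five deviations of library mean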;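 note: RGS4 expression induced by doxycycline in cells with stable M3 receptor; B-score is computed from the integrated fluorescence ratio over baseline after carbachol; higher B-score means a larger calcium signal and so more RGS4 inhibition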
MrgX1 antag conf = confirmation of human MrgX1 receptor antagonists. shares compounds with MrgX1 antag. MrgX1-HEK293, BAM8-22 calcium flux, Fluo-4; hits give low values. remaining BAM8-22 calcium response % of control (hits give low values), % at 10 µM. 2,300 tested, 19% active;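 active = remaining agonist calcium response no higher than 100% minus 3 SD of agonist-only control wells, with starting fluorescence near control levels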;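 note: agonist BAM8-22 given at a near maximal EC90 to ECmax level; peak minus minimum fluorescence divided by baseline after agonist addition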
HEK293 Ca flux = counter-screen for MrgX1 antagonists: effect in parental HEK293 cells. fluorescence ratio F(max-min)/F0 at 10 µM. 4,000 tested, 2% active. Fluo-4 calcium fluorescence, FDSS. shares compounds with MrgX1 antag;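 active = duplicate-averaged calcium fluorescence ratio at least three times the standard deviation of buffer wells, a nonspecific response in parental cells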
HEK293 Ca counter = activity in parental HEK293 cells without MrgX1. 4,000 tested, 0.4% active. parental HEK293 calcium flux, Fluo-4 fluorescence ratio; hits give high values. shares compounds with MrgX1 antag. fluorescence ratio F(max-min)/F0 at 10 µM;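 active = calcium fluorescence ratio, averaged over duplicates, at least 3 SD of the buffer-well ratio, meaning a nonspecific response in receptor-free cells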;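 note: untransfected parental HEK293 lacking MrgX1 used as counterscreen for MrgX1 allosteric activators; fluorescence change taken during the second addition on a kinetic imager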
HEK293 Ca cntr2 = activity in parental HEK293 cells lacking MrgX1 receptor | shares compounds with MrgX1 antag | Fluo-4 calcium fluorescence (FDSS); hits give high values | fluorescence ratio F(max-min)/F0 at 10 µM | 4,000 tested, 8.7% active;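 active = calcium fluorescence ratio at least three times the spread of buffer wells, meaning a non-specific response in parental cells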
Each line names hits and unclear results; the compound was inactive in the other large screens (follow-up assays come after a bar, where shown). In the library only some 4.1% were active in any assay of this set; here they are far more common.

COc1ccc(/C=C2\SC(=S)NC2=O)cc1OS(=O)(=O)c1ccc(NC(C)=O)cc1	none (no result: MrgX1 allo act, MrgX1 antag, MrgX1 agonist)
CC1CCc2sc(C(=O)OCC(=O)NCc3ccc(F)cc3)cc2C1 (centres undefined)	MrgX1 antag -21.2 | MrgX1 antag conf inactive | HEK293 Ca flux inactive | HEK293 Ca counter inactive | HEK293 Ca cntr2 inactive
CCn1c(C)c(C(C)=O)c(N2CCN(c3ccccc3)CC2)nc1=S	MrgX1 antag -8.9 | MrgX1 antag conf inactive | HEK293 Ca flux inactive | HEK293 Ca counter inactive | HEK293 Ca cntr2 inactive
Cc1oc(-c2ccc(Cl)cc2)nc1CS(=O)CC(=O)NCc1ccccn1 (centres undefined)	none
Cc1ccc(N(C)C(=O)c2ccc3c(Cl)c4c(nc3c2)CCC4)cc1C	none
Cc1ccc(Nc2nnc(SCc3cc(=O)n4ccsc4n3)s2)c(C)c1	MrgX1 antag -7 | MrgX1 antag conf inactive | HEK293 Ca flux inactive | HEK293 Ca counter inactive | HEK293 Ca cntr2 inactive
CCCn1c(=S)[nH]c2cc(C(=O)N3CCN(C(=O)OCC)CC3)ccc2c1=O	none
Cc1ccc(S(=O)(=O)N(C)C)cc1NC(=S)Nc1ccc2cn[nH]c2c1	none
CCOC(=O)C1CCN(CC(C)(C)NS(=O)(=O)c2ccccc2)CC1	none
COc1ccc(Cc2nnc(NS(C)(=O)=O)s2)cc1	MrgX1 antag -6.4 | MrgX1 antag conf inactive | HEK293 Ca flux inactive | HEK293 Ca counter inactive | HEK293 Ca cntr2 inactive
COc1ccc(N2C(=O)CCC(C(=O)N3CCOCC3)C2c2ccc(F)cc2)cc1 (centres undefined)	MrgX1 antag -4.8 | MrgX1 antag conf inactive | HEK293 Ca flux inactive | HEK293 Ca counter inactive | HEK293 Ca cntr2 inactive
CCc1c(C)nc(SCC(=O)CC(=O)OC(C)C)c(C#N)c1C	none
O=C(c1cn(CC(=O)N2CCCCC2)c2ccccc12)C1CC1	MrgX1 antag -5 | MrgX1 antag conf inactive | HEK293 Ca flux inactive | HEK293 Ca counter inactive | HEK293 Ca cntr2 inactive
CCOC(=O)c1c(-c2ccc(C)cc2)csc1NC1=NS(=O)(=O)c2ccccc21	MrgX1 antag -6.8 | MrgX1 antag conf inactive | HEK293 Ca flux inactive | HEK293 Ca counter inactive | HEK293 Ca cntr2 inactive
Cc1ccc(CSC(Nc2ccc(F)cc2)=C(C#N)C#N)cc1	none
COCCNCCCOc1ccc(C(C)(C)c2ccccc2)cc1	none
COc1ccc(CC(=O)Nc2cc(=O)n(C)c(=O)n2C)cc1	MrgX1 antag -7.7 | MrgX1 antag conf inactive | HEK293 Ca flux inactive | HEK293 Ca counter inactive | HEK293 Ca cntr2 inactive
CCN(CC)S(=O)(=O)c1ccc(OC)c(NC(=O)c2ccc3c(c2)OCO3)c1	MrgX1 antag -7.6 | MrgX1 antag conf inactive | HEK293 Ca flux inactive | HEK293 Ca counter inactive | HEK293 Ca cntr2 inactive
O=C(O)c1cccc(Nc2cc(Cl)c3nonc3c2[N+](=O)[O-])c1	none
Cc1cc2c3c(c1)C(C)CC(C)(C)N3C(=O)C2=O (centres undefined)	none
CCOC(=O)c1cnc(-n2nc(C)cc2C)nc1NC1CCCCC1	MrgX1 antag -4.9 | MrgX1 antag conf 67% | HEK293 Ca flux inactive | HEK293 Ca counter inactive | HEK293 Ca cntr2 inactive
CC(C)C(OC(=O)c1cc2sccc2n1C)C(=O)NCC1CCCO1 (centres undefined)	none
CCOc1ccc2c(c1)C(NC(C)=O)C(=O)N2CCN1CCOCC1 (centres undefined)	MrgX1 antag -12 | MrgX1 antag conf inactive | HEK293 Ca flux inactive | HEK293 Ca counter inactive | HEK293 Ca cntr2 inactive
OCCCNc1cc(-c2ccnc(Nc3cccc(Cl)c3)n2)ccn1	MrgX1 antag -4.9 | MrgX1 antag conf 60% | HEK293 Ca flux inactive | HEK293 Ca counter inactive | HEK293 Ca cntr2 inactive
COc1ccc(NC(=O)COc2ccc(CNCCCN3CCOCC3)cc2OC)cc1	none
O=C(NC(=S)Nc1ccc(N2CCCC2)cc1)c1ccc(F)cc1	none
CC1(C)NC(=O)N(CCCOc2ccc(Br)cc2Cl)C1=O	none
Cc1cc(C)n2ncc(C(=O)Nc3cccc(O)c3)c2n1	MrgX1 antag -5.9 | MrgX1 antag conf inactive | HEK293 Ca flux inactive | HEK293 Ca counter inactive | HEK293 Ca cntr2 inactive
CCOC(=O)N1CCC(NC(=O)C2CCCN(Cc3nc(-c4cccc(C)c4)oc3C)C2)CC1 (centres undefined)	none
CSC1=NCCN1C(=O)c1ccc(Br)o1	MrgX1 antag -5.4 | MrgX1 antag conf inactive | HEK293 Ca flux inactive | HEK293 Ca counter inactive | HEK293 Ca cntr2 inactive
COCCNC(=O)C1CC2Cn3c(nc4cc(Cl)c(Cl)cc43)C2N1C (centres undefined)	MrgX1 antag -5.5 | MrgX1 antag conf inactive | HEK293 Ca flux inactive | HEK293 Ca counter inactive | HEK293 Ca cntr2 inactive
COc1ccc(NC(=O)c2cc3cccc(OC)c3oc2=Nc2ccc(C(=O)O)cc2)cc1OC	none (no result: MrgX1 allo act, MrgX1 antag, MrgX1 agonist)
Cc1ccc2cccc(NC3OC(=O)c4ccccc43)c2n1 (centres undefined)	none
CCn1ccc(C(=O)Nc2ncc(C)s2)n1	MrgX1 antag -5.4 | MrgX1 antag conf inactive | HEK293 Ca flux inactive | HEK293 Ca counter inactive | HEK293 Ca cntr2 inactive
CCCCCCn1c2c(c(=N)c3c1CCC3)CCC2	none
CCOc1ccc(-n2nc3c(SCCN4CCCC4)nnc(C)c3c2C)cc1	MrgX1 antag -4.7 | MrgX1 antag conf inactive | HEK293 Ca flux inactive | HEK293 Ca counter inactive | HEK293 Ca cntr2 inactive
CCCn1c(=N)n(CC(=O)c2cccs2)c2ccccc21	MrgX1 antag -4.6 | MrgX1 antag conf inactive | HEK293 Ca flux inactive | HEK293 Ca counter inactive | HEK293 Ca cntr2 inactive
OC(CCN1CCCCC1)(c1ccccc1)c1ccccc1	MrgX1 antag -7.1 | MrgX1 antag conf inactive | HEK293 Ca flux inactive | HEK293 Ca counter inactive | HEK293 Ca cntr2 inactive
Cc1cc(N2CCC(C(=O)NCC3CC3)CC2)nc(-c2ccccc2)n1	none
Cc1ccc(Cl)cc1NC(=O)Cn1cc2c(n1)CCCC2	none
CC1CN(Cc2nc3c(c(=O)n(C)c(=O)n3C)n2CCN2CCOCC2)CC(C)O1 (centres undefined)	none (no result: MrgX1 allo act, MrgX1 antag, MrgX1 agonist)
Cc1cccc(C(=O)Nc2nnc(SCC(=O)Nc3ccc4c(c3)oc3ccccc34)s2)c1	MrgX1 antag -11 | MrgX1 antag conf inactive | HEK293 Ca flux inactive | HEK293 Ca counter inactive | HEK293 Ca cntr2 inactive

Bioassay records as filed in PubChem BioAssay.
